These results are taken from PMC4591930 (Angewandte Chemie (International ed. in English), 2015).

One may read the Kd as the concentration at which binding is half-saturated. Low values mean a tighter complex, high ones a looser complex.

Where a SMILES comes first, the peptide text is derived from it. [ ]: non-standard residue; d: D form. The star is where a group is joined. FITC = O=C1OC2(c3ccc(O)cc3Oc3cc(O)ccc32)c2ccc(NC(=S)*)cc21; Phe(4-F) = N[C@@H](Cc1ccc(F)cc1)C(=O)O; d2Nal = N[C@H](Cc1ccc2ccccc2c1)C(=O)O; dNle = CCCC[C@@H](N)C(=O)O

The test system of data set [1] is phosphorylation of MEK. Kind of data set: EGF-stimulated MEK phosphorylation in H1299 cells. The format is cell-based, human. In short, it runs like this:
(§1)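 H1299 cells exposed to a range of test compound concentrations for 10 min, then stimulated with EGF (50 ng/ml) for 5 min before lysis. Phospho-Akt (Thr308) and phospho-MEK detected by immunoblot, with total Akt and MEK blotted alongside.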

The test system of data set [2] is Ras-B-Raf interaction. In words: Ras-B-Raf co-immunoprecipitation in H358 cells. The format is cell-based, human. The note with it: anti-Ras precipitation, anti-B-Raf immunoblot. An outline of the steps: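 H358 lung cancer cells treated with increasing test compound concentrations. Lysates immunoprecipitated with anti-Ras antibody and co-precipitated B-Raf detected by anti-B-Raf immunoblot. Whole-cell lysate blotted alongside.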
For orientation: Immunoblotting shows a protein as a band on a membrane.

Data set [3] deals with lung cancer cells. Kind of data set: Cell permeability of hits. The data set is classed as cell-based, human. The settings on record: qualitative. An outline of the steps: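 A549 lung cancer cells given 5 μM FITC-labelled test compound for 30 min. Uptake viewed live by confocal microscopy with DRAQ5 nuclear counterstain. Total cell-associated fluorescence measured by flow cytometry against untreated control cells.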

In data set [4] the test system is H1299 cells. In words: Annexin-FITC / propidium iodide flow cytometry of treated H1299 cells. The settings on record: 10 μM, 3 h. The format is cell-based, human.
Data set [5] relates to caspase-3 activity. In words: Caspase-3 activity in H1299 cells. The note with it: 10 μM, 3 h. The data set is classed as cell-based, human.
The target in data set [6] is Ras-Raf interaction (Homo sapiens, UniProt P01116, G12V). Kind of data set: Homogeneous time-resolved fluorescence. The format is binding. The settings on record: Gln-8 replaced with L- or D-arginine, versus 9A1-4.
Data set [7] has as its system phosphorylation of Akt at Thr308. Kind of data set: EGF-stimulated Akt Thr308 phosphorylation in H1299 cells. The data set is classed as cell-based, human. An outline of the steps: as §1
For data set [8], the target named is K-Ras (Homo sapiens, UniProt P01116, G12V). In words: Fluorescence anisotropy. The format is binding. The settings on record: fluorescence anisotropy in solution. In general terms: Polarisation of emitted light reports the rotation of a fluorescent probe.
In data set [9] the test system is lung cancer cells. Kind of data set: Anti-proliferative activity against lung cancer cells. The data set is classed as cell-based, human. The note with it: qualitative.
For data set [10], the system named is A549 lung cancer cells. In words: Flow cytometry of cellular uptake of FITC-labeled peptides. The settings on record: 5 μM, 30 min. The format is cell-based, human. On the technique in general: In flow cytometry, cells or beads pass a laser one at a time.
Data set [11] addresses panel of five arbitrarily selected control proteins. In words: FA binding to control proteins.

Chain of Ras-Raf interaction (P01116 1-188 isoform P01116-2 G12V): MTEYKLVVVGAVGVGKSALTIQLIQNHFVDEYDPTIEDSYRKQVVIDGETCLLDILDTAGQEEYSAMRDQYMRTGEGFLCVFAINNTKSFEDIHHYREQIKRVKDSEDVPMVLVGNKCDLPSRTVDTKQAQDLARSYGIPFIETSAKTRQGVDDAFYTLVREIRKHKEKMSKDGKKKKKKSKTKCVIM
Chain of K-Ras (P01116 1-188 isoform P01116-2 G12V): as above

`CCCC[C@H]1NC(=O)[C@H]([C@@H](C)O)NC(=O)[C@@H](C)NC(=O)[C@H](CCCNC(=N)N)NC(=O)[C@H](CCCNC(=N)N)NC(=O)[C@H](CCCNC(=N)N)NC(=O)[C@@H](Cc2ccc3ccccc3c2)NC(=O)[C@H](CCCNC(=N)N)NC(=O)[C@H](Cc2ccc(F)cc2)NC(=O)[C@H](Cc2c[nH]c3ccccc23)NC(=O)[C@H](CCC(N)=O)NC1=O` [9A5] (cyclo(QW[Phe(4-F)]R[d2Nal]RRR[dA]T[dNle])): the “concentration abolishing MEK phosphorylation” value in [1] (H1299 cells) is no less than 12 µM. The “exposure time at which dephosphorylation of MEK was largely complete” value in [1] (time-course experiment) was 10 min. Further, in data set [2], the “inhibition of Ras-B-Raf interaction in cells” value is given as “dose-dependently inhibited”. For the same compound, the cell permeability entry in [3] is given as “improved cell permeability”. Moreover, in [4], the “annexin-FITC and propidium iodide staining” value was “positive”. In data set [5], the “fold increase in caspase-3 activity” value is reported as 2.3 fold. Further, in data set [6], the “fold higher affinity for K-Ras” value is ~ 4 fold. For the same compound, in [7] (H1299 cells), the “concentration abolishing Akt Thr308 phosphorylation” value was no less than 12 µM. Moreover, in [7] (time-course experiment), the “exposure time at which dephosphorylation of Akt was largely complete” value came to 10 min.

Regarding `CCCC[C@H]1NC(=O)[C@H]([C@@H](C)O)NC(=O)[C@@H](C)NC(=O)[C@@H](CCCNC(=N)N)NC(=O)[C@H](CCCNC(=N)N)NC(=O)[C@H](CCCNC(=N)N)NC(=O)[C@@H](Cc2ccc3ccccc3c2)NC(=O)[C@H](CCCNC(=N)N)NC(=O)[C@H](Cc2ccc(F)cc2)NC(=O)[C@H](Cc2c[nH]c3ccccc23)NC(=O)[C@H](CCC(N)=O)NC1=O` [9A6] (cyclo(QW[Phe(4-F)]R[d2Nal]RR[dR][dA]T[dNle])), in data set [3], the cell permeability result is recorded as “improved cell permeability”. For the same compound, the “fold higher affinity for K-Ras” value in data set [6] is reported as ~ 4 fold.

As to `CCCC[C@H]1NC(=O)[C@H]([C@@H](C)O)NC(=O)[C@@H](C)NC(=O)[C@H](CCC(N)=O)NC(=O)[C@H](CCCNC(=N)N)NC(=O)[C@H](CCCNC(=N)N)NC(=O)[C@@H](Cc2ccc3ccccc3c2)NC(=O)[C@H](CCCNC(=N)N)NC(=O)[C@H](Cc2ccc(F)cc2)NC(=O)[C@H](Cc2c[nH]c3ccccc23)NC(=O)[C@@H](CO)NC1=O` [9A] (cyclo([dS]W[Phe(4-F)]R[d2Nal]RRQ[dA]T[dNle])), in data set [3], the cell permeability result was “cell permeable”. Further, the “binding to K-Ras” value in [8] is given as “strong binding”. Further, the anti-proliferative activity result in data set [9] was “weak anti-proliferative activity”.

`CCCC[C@H]1NC(=O)[C@H]([C@@H](C)O)NC(=O)[C@@H](C)NC(=O)[C@H](CCCNC(=N)N)NC(=O)[C@H](CCCNC(=N)N)NC(=O)[C@H](CCCCNC(=S)Nc2ccc3c(c2)C(=O)OC32c3ccc(O)cc3Oc3cc(O)ccc32)NC(=O)[C@@H](Cc2ccc3ccccc3c2)NC(=O)[C@H](CCCNC(=N)N)NC(=O)[C@H](Cc2ccc(F)cc2)NC(=O)[C@H](Cc2c[nH]c3ccccc23)NC(=O)[C@H](CCC(N)=O)NC1=O` [FITC-9A5] (cyclo(QW[Phe(4-F)]R[d2Nal]K(FITC)RR[dA]T[dNle])): in [10], the “fold more efficient cell entry than FITC-9A54” value was ~ 5 fold. For the same compound, the Kd in data set [11] is no less than 30 µM.
